{
  "source": "PubChem BioAssay AID492968",
  "about": "(Southern Research Specialized Biocontainment Screening …, 2010)",
  "data": [
    {"tested_on": "HEp-2 viability, luminescence (CellTiter-Glo)", "assay": "HEp-2 cell cytotoxicity, dose response, cytotoxicity control for RSV inhibitor project, CellTiter-Glo luminescence, synthesized compounds, set 3 (AID 492968)", "method_in_brief": "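test system = HEp-2 cells | amount = 10,595 cells/well | compound = eight twofold dilutions, 50 to 0.39 µM final, 0.5% DMSO | times = compound exposure of 6 days at 37 °C, 5% CO2 | signal = CellTiter-Glo luminescence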", "units": {"CC50": "µM"}, "values": [
      {"smiles": "Cc1cc(C)cc(NC(=O)[C@@H]2CCCN2S(=O)(=O)c2cccc3cccnc23)c1", "CC50": 31.6},
      {"smiles": "Cc1ccccc1NC(=O)[C@@H]1CCCN1S(=O)(=O)c1cccc2cccnc12", "CC50": 45},
      {"smiles": "Cc1ccc(NC(=O)[C@@H]2CCCN2S(=O)(=O)c2cccc3cccnc23)cc1", "CC50": 27.1}
    ]}
  ]
}
